Test results as given in paper PMC5796531 (Chemistry (Weinheim an der Bergstrasse, Germany), 2014).
Like-named read-outs stand apart in the source and are kept apart here.

Key:
Format in all cases: cell-based, human
T98G brain cancer cells = assay: MTT cell growth inhibition assay, T98G; details: read-out: IC50 values, T98G
How it was run: (§1)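 MTT assay: cells seeded at 1 × 10^5/well and allowed to adhere 24 h (37°C, 5% CO2). Compound was diluted from DMSO:water (1:3) stock into incomplete medium; finals 300–0.07 μM for 24 h. After a PBS rinse, cells got MTT (5 mg/ml) for 3 h; formazan dissolved in DMSO; A540 read. % viability = OD sample/OD control ×100. IC50 from dose-response curve fitting. Three independent duplicate sets; untreated and cisplatin controls.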

[1] = tested on: KB head and neck cancer cells; assay: MTT cell growth inhibition assay, KB; details: read-out: IC50 values, KB
How it was run: as §1

[2] = tested on: SNU80 thyroid cancer cells; assay: MTT cell growth inhibition assay, SNU80; details: read-out: IC50 values, SNU80
How it was run: as §1

[3] = tested on: HEK293 non-cancerous cells; assay: MTT cell growth inhibition assay, HEK293; details: read-out: IC50 values, HEK293
How it was run: as §1

T98G cells = assay: Cellular uptake by fluorescence detection; details: 1–4 μM
How it was run: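 T98G cells in 96-well plates were allowed to adhere for 12 h, then exposed to 1–4 μM at 37°C in complete medium. After a PBS wash and medium replacement, cell-associated fluorescence was read on a plate reader (ex 330, em 485 nm). Free ligand served as the positive control. Microscopy: cells on glass slides, 2 μM overnight, ex 340–380 / barrier 435–485 filters.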

Row | IC50 (T98G brain cancer cells; Homo sapiens, T98G, 24 h) [µM] | IC50 ([1]; Homo sapiens, 24 h) [µM] | IC50 ([2]; Homo sapiens, 24 h) [µM] | Structure (SMILES) | IC50 (T98G brain cancer cells; T98G brain cancer cells, MTT, 24 h treatment) [µM] | IC50 ([1]; KB head and neck cancer cells, MTT, 24 h treatment) [µM] | IC50 ([2]; SNU80 thyroid cancer cells, MTT, 24 h treatment) [µM] | IC50 ([3]; HEK293 non-cancerous cells, MTT, 24 h treatment) [µM] | IC50 ([3]; Homo sapiens, HEK293, 24 h) [µM] | cellular uptake: fluorescence detected in cells (T98G cells)
1 | – | – | – | N.N.[Cl][Pt][Cl] [cisplatin, reference compound] | 69.6 | 72.6 | 49.3 | 17.3 | – | –
2 | 144 | 125 | 107 | O=C(Nc1ccc(C#Cc2ccncc2)cc1)c1cccc(C(=O)Nc2ccc(C#Cc3ccncc3)cc2)n1 [Complex 1, N,N′-bis(4-(pyridin-4-ylethynyl)phenyl)pyridine-2,6-dicarboxamide] | – | – | – | – | 157 | very weak fluorescence
